# Measured values taken from ChEMBL document CHEMBL1649493, “Genetic and biochemical characterization of the first extended-spectrum CARB-type beta-lactamase, RTG-4, from Acinetobacter baumannii” (Antimicrob Agents Chemother, 2009).
# Key:
# [1] = tested on: Escherichia coli; assay: Antibacterial activity against Escherichia coli TOP10 harboring beta-lactamase RTG3 gene by Etest method; assay type: functional
# Summary of the method: (§1)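 MICs read by Etest on Mueller-Hinton agar plates incubated at 37°C. Recombinant E. coli TOP10 carried the cloned β-lactamase gene on plasmid pBK-CMV; the host strain alone was tested alongside.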
# [2] = tested on: Acinetobacter baumannii; assay: Antimicrobial activity against Acinetobacter baumannii CIP70.10 by […]; assay type: functional
# [3] = tested on: Escherichia coli; assay: Antibacterial activity against Escherichia coli TOP10 by Etest method; assay type: functional; summary of the method: as §1
# [4] = tested on: Escherichia coli; assay: Antibacterial activity against Escherichia coli TOP10 harboring recombinant plasmid RTG4-S69 by Etest method; assay type: functional
# [5] = tested on: Acinetobacter baumannii; assay: Antimicrobial activity against Acinetobacter baumannii by […]; assay type: functional
# Summary of the method: (§2)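 MICs were determined by Etest on Mueller-Hinton agar at 37°C. Where indicated, clavulanic acid or tazobactam was added at 4 μg/ml.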
# [6] = tested on: Escherichia coli; assay: Antibacterial activity against Escherichia coli TOP10 harboring recombinant plasmid RTG4-S69-V49 by Etest method; assay type: functional
# [7] = tested on: Escherichia coli; assay: Antibacterial activity against Escherichia coli TOP10 harboring recombinant plasmid RTG4-V49 by Etest method; assay type: functional
# [8] = tested on: Acinetobacter baumannii; assay: Antimicrobial activity against Acinetobacter baumannii CIP70.10 harboring beta-lactamase RTG4 gene by […]; assay type: functional
# [9] = tested on: Acinetobacter baumannii; assay: Antimicrobial activity against Acinetobacter baumannii CIP70.10 harboring beta-lactamase RTG3 gene by […]; assay type: functional
# [10] = tested on: Escherichia coli; assay: Antibacterial activity against Escherichia coli TOP10 harboring beta-lactamase RTG4 gene by Etest method; assay type: functional; summary of the method: as §1
# [11] = Inhibition of recombinant beta-lactamase RTG3 expressed in Escherichia coli TOP10 by benzylpenicillin hydrolysis assay
# [12] = Inhibition of recombinant beta-lactamase RTG4 expressed in Escherichia coli TOP10 by benzylpenicillin hydrolysis assay
# [13] = Ratio of Kcat to Km for recombinant beta-lactamase RTG4 expressed in Escherichia coli TOP10 by nitrocefin hydrolysis assay
# [14] = Activity of recombinant beta-lactamase RTG4 expressed in Escherichia coli TOP10 assessed as Ratio of Kcat to Km by nitrocefin hydrolysis assay relative to benzylpenicillin; design: scale not given: the % may be the effect or the level left
# [15] = tested on: Acinetobacter baumannii; assay: Antimicrobial activity against Acinetobacter baumannii CIP70.10 harboring beta-lactamase RTG4 gene by […] in presence of 4 ug/ml Tazobactam; assay type: functional
# [16] = tested on: Acinetobacter baumannii; assay: Antimicrobial activity against Acinetobacter baumannii by […] in presence of 4 ug/ml Tazobactam; assay type: functional; summary of the method: as §2
# [17] = tested on: Acinetobacter baumannii; assay: Antimicrobial activity against Acinetobacter baumannii CIP70.10 harboring beta-lactamase RTG3 gene by […] in presence of 4 ug/ml Tazobactam; assay type: functional
# [18] = tested on: Acinetobacter baumannii; assay: Antimicrobial activity against Acinetobacter baumannii CIP70.10 by […] in presence of 4 ug/ml Tazobactam; assay type: functional; summary of the method: as §2
# [19] = tested on: Escherichia coli; assay: Antibacterial activity against Escherichia coli TOP10 harboring beta-lactamase RTG3 gene by Etest method in presence of 4 ug/ml beta-lactamase inhibitor clavulanic acid; assay type: functional
# Summary of the method: (§3)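 MICs read by Etest on Mueller-Hinton agar at 37°C, with β-lactams combined with clavulanic acid at 4 μg/ml. The strains were E. coli TOP10 carrying the cloned RTG gene or the site-directed mutant plasmids (Thr69Ser, Ala49Val, or both).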
# [20] = tested on: Escherichia coli; assay: Antibacterial activity against Escherichia coli TOP10 by Etest method in presence of 4 ug/ml beta-lactamase inhibitor clavulanic acid; assay type: functional
# Summary of the method: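 MICs by Etest on Mueller-Hinton agar plates incubated at 37°C, with clavulanic acid at a fixed 4 μg/ml. The E. coli TOP10 host was tested with recombinant plasmids carrying the cloned HindIII fragment encoding RTG-4 or its site-directed variants (T69S, A49V).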
# [21] = tested on: Acinetobacter baumannii; assay: Antimicrobial activity against Acinetobacter baumannii CIP70.10 harboring beta-lactamase RTG3 gene by […] in presence of 4 ug/ml beta-lactamase inhibitor clavulanic acid; assay type: functional
# [22] = tested on: Acinetobacter baumannii; assay: Antimicrobial activity against Acinetobacter baumannii by […] in presence of 4 ug/ml beta-lactamase inhibitor clavulanic acid; assay type: functional; summary of the method: as §2
# [23] = tested on: Escherichia coli; assay: Antibacterial activity against Escherichia coli TOP10 harboring recombinant plasmid RTG4-S69-V49 by Etest method in presence of 4 ug/ml beta-lactamase inhibitor clavulanic acid; assay type: functional; summary of the method: as §3
# [24] = tested on: Acinetobacter baumannii; assay: Antimicrobial activity against Acinetobacter baumannii CIP70.10 harboring beta-lactamase RTG4 gene by […] in presence of 4 ug/ml beta-lactamase inhibitor clavulanic acid; assay type: functional
# [25] = tested on: Escherichia coli; assay: Antibacterial activity against Escherichia coli TOP10 harboring recombinant plasmid RTG4-V49 by Etest method in presence of 4 ug/ml beta-lactamase inhibitor clavulanic acid; assay type: functional; summary of the method: as §3
# [26] = tested on: Escherichia coli; assay: Antibacterial activity against Escherichia coli TOP10 harboring recombinant plasmid RTG4-S69 by Etest method in presence of 4 ug/ml beta-lactamase inhibitor clavulanic acid; assay type: functional; summary of the method: as §3
# [27] = tested on: Acinetobacter baumannii; assay: Antimicrobial activity against Acinetobacter baumannii CIP70.10 by […] in presence of 4 ug/ml beta-lactamase inhibitor clavulanic acid; assay type: functional; summary of the method: as §2
# [28] = tested on: Escherichia coli; assay: Antibacterial activity against Escherichia coli TOP10 harboring beta-lactamase RTG4 gene by Etest method in presence of 4 ug/ml beta-lactamase inhibitor clavulanic acid; assay type: functional; summary of the method: as §3
SMILES,MIC [1],MIC [2],MIC [3],MIC [4],MIC [5],MIC [6],MIC [7],MIC [8],MIC [9],MIC [10],kcat/Km [13],Activity [14],further results
CO/N=C(\C(=O)N[C@@H]1C(=O)N2C(C(=O)O)=C(COC(C)=O)CS[C@H]12)c1csc(N)n1 [CEFOTAXIME],0.06 µg/mL,8 µg/mL,0.06 µg/mL,0.25 µg/mL,16 µg/mL,0.25 µg/mL,0.25 µg/mL,16 µg/mL,8 µg/mL,0.25 µg/mL,,,
CC1(C)[C@H](C(=O)O)N2C(=O)C[C@H]2S1(=O)=O [SULBACTAM],,,,,,,,,,,,,IC50 [11]: 0.2 µM; IC50 [12]: 1.5 µM
CC(=O)OCC1=C(C(=O)O)N2C(=O)[C@@H](NC(=O)Cc3cccs3)[C@H]2SC1 [CEPHALOTHIN],4 µg/mL,,4 µg/mL,8 µg/mL,,8 µg/mL,64 µg/mL,,,64 µg/mL,6000 M⁻¹ s⁻¹,0.04%,
CO/N=C(\C(=O)N[C@@H]1C(=O)N2C(C(=O)O)=C(COC(N)=O)CS[C@H]12)c1ccco1 [CEFUROXIME],2 µg/mL,,2 µg/mL,2 µg/mL,,2 µg/mL,2 µg/mL,,,4 µg/mL,,,
CCN1CCN(C(=O)N[C@@H](C(=O)N[C@@H]2C(=O)N3[C@@H]2SC(C)(C)[C@@H]3C(=O)O)c2ccccc2)C(=O)C1=O [PIPERACILLIN],32 µg/mL,16 µg/mL,1 µg/mL,> 256 µg/mL,> 256 µg/mL,> 256 µg/mL,> 256 µg/mL,> 256 µg/mL,> 256 µg/mL,> 256 µg/mL,500000 M⁻¹ s⁻¹,35%,MIC [15]: > 256 µg/mL; MIC [16]: > 256 µg/mL; MIC [17]: 128 µg/mL; MIC [18]: 4 µg/mL
CO/N=C(\C(=O)N[C@@H]1C(=O)N2C(C(=O)[O-])=C(C[n+]3cccc4c3CCC4)CS[C@H]12)c1csc(N)n1 [CEFPIROME],0.06 µg/mL,2 µg/mL,0.06 µg/mL,0.25 µg/mL,32 µg/mL,0.25 µg/mL,1 µg/mL,64 µg/mL,2 µg/mL,1 µg/mL,500 M⁻¹ s⁻¹,0.03%,
C[C@@H](O)[C@H]1C(=O)N2C(C(=O)O)=C(SCCNC=N)C[C@H]12 [IMIPENEM ANHYDROUS],,0.25 µg/mL,,,0.25 µg/mL,,,0.25 µg/mL,0.25 µg/mL,,,,
O=C(O)[C@H]1/C(=C/CO)O[C@@H]2CC(=O)N21 [CLAVULANIC ACID],,,,,,,,,,,,,IC50 [11]: 0.1 µM; IC50 [12]: 0.07 µM
CC1(C)S[C@@H]2[C@H](NC(=O)COc3ccccc3)C(=O)N2[C@H]1C(=O)O,,,,,,,,,,,2e+06 M⁻¹ s⁻¹,,
CC(C)(O/N=C(\C(=O)N[C@@H]1C(=O)N2C(C(=O)[O-])=C(C[n+]3ccccc3)CS[C@H]12)c1csc(N)n1)C(=O)O [CEFTAZIDIME],0.12 µg/mL,2 µg/mL,0.12 µg/mL,0.5 µg/mL,8 µg/mL,0.5 µg/mL,1 µg/mL,16 µg/mL,4 µg/mL,1 µg/mL,,,
C[C@]1(Cn2ccnn2)[C@H](C(=O)O)N2C(=O)C[C@H]2S1(=O)=O [TAZOBACTAM],,,,,,,,,,,,,IC50 [11]: 0.1 µM; IC50 [12]: 0.35 µM
CO/N=C(\C(=O)N[C@@H]1C(=O)N2C(C(=O)[O-])=C(C[N+]3(C)CCCC3)CS[C@H]12)c1csc(N)n1,0.06 µg/mL,1 µg/mL,,0.5 µg/mL,32 µg/mL,0.5 µg/mL,4 µg/mL,64 µg/mL,4 µg/mL,4 µg/mL,1000 M⁻¹ s⁻¹,0.06%,
CC1(C)S[C@@H]2[C@H](NC(=O)[C@H](N)c3ccc(O)cc3)C(=O)N2[C@H]1C(=O)O [AMOXICILLIN],512 µg/mL,32 µg/mL,2 µg/mL,> 256 µg/mL,> 256 µg/mL,> 256 µg/mL,> 256 µg/mL,> 256 µg/mL,> 256 µg/mL,> 256 µg/mL,2e+06 M⁻¹ s⁻¹,120%,MIC [19]: 4 µg/mL; MIC [20]: 2 µg/mL; MIC [21]: 32 µg/mL; MIC [22]: 32 µg/mL; MIC [23]: 32 µg/mL; MIC [24]: 32 µg/mL; MIC [25]: 32 µg/mL; MIC [26]: 32 µg/mL; MIC [27]: 8 µg/mL; MIC [28]: 32 µg/mL
CC1(C)S[C@@H]2[C@H](NC(=O)[C@H](C(=O)O)c3ccsc3)C(=O)N2[C@H]1C(=O)O [TICARCILLIN],,8 µg/mL,,,> 256 µg/mL,,,> 256 µg/mL,> 256 µg/mL,,1.5e+06 M⁻¹ s⁻¹,100%,MIC [19]: 16 µg/mL; MIC [20]: 2 µg/mL; MIC [21]: > 256 µg/mL; MIC [22]: > 256 µg/mL; MIC [23]: > 256 µg/mL; MIC [24]: > 256 µg/mL; MIC [25]: > 256 µg/mL; MIC [26]: > 256 µg/mL; MIC [27]: 8 µg/mL; MIC [28]: > 256 µg/mL
